ChEMBL document CHEMBL5126600, “Discovery of the First-in-Class G9a/GLP Covalent Inhibitors” (J Med Chem, 2022)
Active and inactive are the calls of the source. No cut-off for these calls is given here.

Key:
[1] = biological target: T1, Histone-lysine N-methyltransferase EHMT1 (Homo sapiens, UniProt Q9H9B1); assay: Binding affinity to human GLP (982 to 1266 residues) assessed as dissociation constant by isothermal titration calorimetry method
T1 sequence (Q9H9B1 whole entry): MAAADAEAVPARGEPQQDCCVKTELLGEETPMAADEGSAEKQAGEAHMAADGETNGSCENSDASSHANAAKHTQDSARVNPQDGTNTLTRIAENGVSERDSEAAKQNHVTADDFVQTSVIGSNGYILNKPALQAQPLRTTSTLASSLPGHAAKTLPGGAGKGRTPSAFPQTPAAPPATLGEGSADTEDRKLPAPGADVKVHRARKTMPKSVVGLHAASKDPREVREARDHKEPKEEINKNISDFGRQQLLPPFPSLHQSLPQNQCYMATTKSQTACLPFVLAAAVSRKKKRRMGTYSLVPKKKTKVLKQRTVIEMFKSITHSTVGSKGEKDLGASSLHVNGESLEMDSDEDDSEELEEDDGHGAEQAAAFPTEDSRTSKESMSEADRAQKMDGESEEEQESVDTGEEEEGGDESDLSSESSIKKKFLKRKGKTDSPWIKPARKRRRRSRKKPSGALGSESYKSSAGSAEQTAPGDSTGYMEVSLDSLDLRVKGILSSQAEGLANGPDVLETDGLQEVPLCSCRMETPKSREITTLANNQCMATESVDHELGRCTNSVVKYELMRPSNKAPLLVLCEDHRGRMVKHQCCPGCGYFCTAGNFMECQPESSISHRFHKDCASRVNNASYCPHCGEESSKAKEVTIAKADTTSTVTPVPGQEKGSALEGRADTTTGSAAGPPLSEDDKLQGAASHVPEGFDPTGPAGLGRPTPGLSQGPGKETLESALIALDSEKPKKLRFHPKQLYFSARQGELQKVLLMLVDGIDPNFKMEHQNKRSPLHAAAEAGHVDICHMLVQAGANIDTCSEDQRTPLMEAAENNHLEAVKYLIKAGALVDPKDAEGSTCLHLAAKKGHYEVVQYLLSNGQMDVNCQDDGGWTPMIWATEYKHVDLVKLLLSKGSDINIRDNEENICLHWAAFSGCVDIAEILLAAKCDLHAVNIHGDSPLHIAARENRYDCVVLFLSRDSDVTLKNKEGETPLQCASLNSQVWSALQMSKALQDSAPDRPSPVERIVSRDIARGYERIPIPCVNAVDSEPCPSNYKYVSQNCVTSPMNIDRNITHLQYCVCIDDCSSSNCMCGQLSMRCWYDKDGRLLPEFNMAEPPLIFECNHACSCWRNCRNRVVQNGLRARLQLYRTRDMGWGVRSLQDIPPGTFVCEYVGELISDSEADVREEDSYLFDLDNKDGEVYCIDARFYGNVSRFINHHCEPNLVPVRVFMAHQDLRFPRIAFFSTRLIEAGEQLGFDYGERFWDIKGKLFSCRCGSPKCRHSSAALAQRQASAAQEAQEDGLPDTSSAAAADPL
Summary of the method: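 ITC at 25 °C in 50 mM Tris-HCl pH 7.5, 150 mM NaCl, 1% DMSO; 500 μM compound in syringe titrated into 50 μM G9a or GLP catalytic domain in cell (initial 0.4 μL injection then 13 injections), stirring 750 rpm; run time about 50 min; single binding site fit; mean ± SD of two independent measurements.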

[2] = biological target: Protein arginine N-methyltransferase 3 (Homo sapiens) (UniProt O60678); assay: Inhibition of N-terminal His-tagged PRMT3 (2 to 531 residues)(unknown origin) expressed in Escherichia coli at 1 uM using 3H-SAM as a substrate relative to control
Summary of the method: (§1)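 Contracted 3H-SAM methyl-transfer scintillation proximity assay against a panel of methyltransferases; compound tested at 1 μM in duplicate; inhibition expressed as percent of control enzyme activity.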

[3] = biological target: Protein arginine N-methyltransferase 6 (Homo sapiens) (UniProt Q96LA8); assay: Inhibition of N-terminal His-tagged full-length recombinant PRMT6 (2 to 375 residues) (unknown origin) expressed in baculovirus expression system at 1 uM using 3H-SAM as a substrate relative to control; summary of the method: as §1
[4] = biological target: Histone-lysine N-methyltransferase SETD2 (Homo sapiens) (UniProt Q9BYW2); assay: Inhibition of SETD2 (unknown origin) at 1 uM using 3H-SAM as a substrate relative to control; summary of the method: as §1
K562 = assay: Down regulation of H3K9 dimethylation in human K562 cells at 0.2 to 5 uM incubated for 48 hrs by Western blot analysis; assay type: functional, cell-based; details: dose 0.2-5 µM
[5] = biological target: Histone-lysine N-methyltransferase EHMT1 (Homo sapiens) (UniProt Q9H9B1); assay: Inhibition of human GLP (982 to 1266 residues) assessed as covalent modification by measuring GLP adduct formation by mass spectrometry; details: time <= 120.0 min, TDE = time-dependent effect
Summary of the method: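 Purified G9a or GLP catalytic domain (5 μM) in 50 mM Tris-HCl pH 7.5, 150 mM NaCl incubated with 50 μM compound or DMSO at room temperature (1 h, or 30 and 60 min in time course); intact mass by ESI LC/MS-TOF; adduct % = adduct/(protein + adduct) × 100.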

Sequence of Histone-lysine N-methyltransferase SETD2 (Homo sapiens) (Q9BYW2 whole entry): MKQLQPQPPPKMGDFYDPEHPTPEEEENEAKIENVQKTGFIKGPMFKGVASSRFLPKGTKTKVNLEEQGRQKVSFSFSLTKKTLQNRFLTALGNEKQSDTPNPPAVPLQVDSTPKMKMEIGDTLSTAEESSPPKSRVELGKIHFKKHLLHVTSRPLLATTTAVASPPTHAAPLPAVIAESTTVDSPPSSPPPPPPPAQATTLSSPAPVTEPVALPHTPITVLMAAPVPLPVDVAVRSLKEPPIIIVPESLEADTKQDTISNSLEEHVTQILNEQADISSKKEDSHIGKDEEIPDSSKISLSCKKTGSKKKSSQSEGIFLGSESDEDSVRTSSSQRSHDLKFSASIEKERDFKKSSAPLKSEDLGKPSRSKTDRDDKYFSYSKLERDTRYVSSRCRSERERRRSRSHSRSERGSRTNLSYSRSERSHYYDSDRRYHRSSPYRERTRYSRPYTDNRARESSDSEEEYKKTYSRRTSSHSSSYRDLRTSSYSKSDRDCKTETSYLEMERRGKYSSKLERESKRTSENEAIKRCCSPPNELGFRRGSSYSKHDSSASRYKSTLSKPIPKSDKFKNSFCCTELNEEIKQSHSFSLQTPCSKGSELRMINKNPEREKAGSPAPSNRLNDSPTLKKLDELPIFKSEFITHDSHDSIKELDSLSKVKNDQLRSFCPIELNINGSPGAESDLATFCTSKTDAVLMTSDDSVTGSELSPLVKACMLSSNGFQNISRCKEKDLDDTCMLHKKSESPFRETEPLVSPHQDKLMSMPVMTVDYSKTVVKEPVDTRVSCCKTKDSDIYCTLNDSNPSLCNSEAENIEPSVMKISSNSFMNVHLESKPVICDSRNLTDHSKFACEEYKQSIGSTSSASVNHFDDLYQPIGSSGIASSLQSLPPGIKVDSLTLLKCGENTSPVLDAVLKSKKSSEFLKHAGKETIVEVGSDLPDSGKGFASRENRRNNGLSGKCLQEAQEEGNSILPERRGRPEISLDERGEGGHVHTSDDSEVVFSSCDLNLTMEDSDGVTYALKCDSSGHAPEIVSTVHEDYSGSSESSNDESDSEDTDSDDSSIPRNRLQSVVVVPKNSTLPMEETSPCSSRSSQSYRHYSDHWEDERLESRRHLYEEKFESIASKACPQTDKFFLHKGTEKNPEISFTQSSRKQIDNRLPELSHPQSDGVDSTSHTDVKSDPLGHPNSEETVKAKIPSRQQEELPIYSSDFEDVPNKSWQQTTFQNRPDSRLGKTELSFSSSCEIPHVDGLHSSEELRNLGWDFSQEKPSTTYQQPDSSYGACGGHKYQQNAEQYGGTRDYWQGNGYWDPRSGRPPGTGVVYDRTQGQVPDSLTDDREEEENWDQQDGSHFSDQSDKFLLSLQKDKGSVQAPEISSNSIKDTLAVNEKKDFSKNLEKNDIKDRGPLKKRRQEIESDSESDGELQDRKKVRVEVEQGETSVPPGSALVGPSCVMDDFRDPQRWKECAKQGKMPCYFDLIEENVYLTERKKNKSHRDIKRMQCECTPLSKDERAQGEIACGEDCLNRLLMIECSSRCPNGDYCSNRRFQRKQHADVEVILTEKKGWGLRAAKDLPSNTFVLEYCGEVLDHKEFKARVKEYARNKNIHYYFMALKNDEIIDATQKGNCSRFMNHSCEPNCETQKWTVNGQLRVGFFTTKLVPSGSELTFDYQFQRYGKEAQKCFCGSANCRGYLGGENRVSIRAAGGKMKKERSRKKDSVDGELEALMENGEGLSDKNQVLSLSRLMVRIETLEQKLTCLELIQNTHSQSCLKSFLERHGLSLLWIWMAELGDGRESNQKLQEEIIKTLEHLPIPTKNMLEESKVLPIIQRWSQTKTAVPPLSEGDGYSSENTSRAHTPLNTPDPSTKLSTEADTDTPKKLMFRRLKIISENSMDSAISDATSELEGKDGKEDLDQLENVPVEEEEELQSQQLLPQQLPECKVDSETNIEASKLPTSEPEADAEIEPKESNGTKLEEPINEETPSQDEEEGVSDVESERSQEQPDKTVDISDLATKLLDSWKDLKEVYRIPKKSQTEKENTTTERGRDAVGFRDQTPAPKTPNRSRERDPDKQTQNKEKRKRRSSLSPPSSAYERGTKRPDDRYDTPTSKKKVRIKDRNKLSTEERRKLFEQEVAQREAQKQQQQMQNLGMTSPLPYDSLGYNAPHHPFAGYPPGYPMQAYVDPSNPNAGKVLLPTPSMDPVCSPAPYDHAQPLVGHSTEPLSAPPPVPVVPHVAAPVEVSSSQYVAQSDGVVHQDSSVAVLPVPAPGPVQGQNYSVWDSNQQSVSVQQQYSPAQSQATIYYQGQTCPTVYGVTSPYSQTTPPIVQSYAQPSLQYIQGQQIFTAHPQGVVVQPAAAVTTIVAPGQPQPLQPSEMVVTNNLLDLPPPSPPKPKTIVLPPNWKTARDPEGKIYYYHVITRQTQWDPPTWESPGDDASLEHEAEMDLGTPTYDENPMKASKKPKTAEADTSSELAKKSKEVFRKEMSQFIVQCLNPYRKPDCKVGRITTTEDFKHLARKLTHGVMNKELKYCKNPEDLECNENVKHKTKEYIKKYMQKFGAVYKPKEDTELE
Sequence of Protein arginine N-methyltransferase 6 (Homo sapiens) (Q96LA8 whole entry, looked up, the tested form may be a part): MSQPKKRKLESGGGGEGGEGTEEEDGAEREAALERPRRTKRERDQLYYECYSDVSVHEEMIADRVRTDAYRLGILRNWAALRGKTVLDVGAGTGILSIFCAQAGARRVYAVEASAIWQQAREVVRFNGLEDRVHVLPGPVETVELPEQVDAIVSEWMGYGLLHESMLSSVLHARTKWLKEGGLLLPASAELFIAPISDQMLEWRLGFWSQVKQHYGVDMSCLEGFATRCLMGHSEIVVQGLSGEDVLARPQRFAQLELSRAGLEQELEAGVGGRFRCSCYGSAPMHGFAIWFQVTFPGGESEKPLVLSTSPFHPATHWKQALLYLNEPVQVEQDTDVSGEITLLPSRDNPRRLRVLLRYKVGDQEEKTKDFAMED
Sequence of Protein arginine N-methyltransferase 3 (Homo sapiens) (O60678 2-531 limits assumed): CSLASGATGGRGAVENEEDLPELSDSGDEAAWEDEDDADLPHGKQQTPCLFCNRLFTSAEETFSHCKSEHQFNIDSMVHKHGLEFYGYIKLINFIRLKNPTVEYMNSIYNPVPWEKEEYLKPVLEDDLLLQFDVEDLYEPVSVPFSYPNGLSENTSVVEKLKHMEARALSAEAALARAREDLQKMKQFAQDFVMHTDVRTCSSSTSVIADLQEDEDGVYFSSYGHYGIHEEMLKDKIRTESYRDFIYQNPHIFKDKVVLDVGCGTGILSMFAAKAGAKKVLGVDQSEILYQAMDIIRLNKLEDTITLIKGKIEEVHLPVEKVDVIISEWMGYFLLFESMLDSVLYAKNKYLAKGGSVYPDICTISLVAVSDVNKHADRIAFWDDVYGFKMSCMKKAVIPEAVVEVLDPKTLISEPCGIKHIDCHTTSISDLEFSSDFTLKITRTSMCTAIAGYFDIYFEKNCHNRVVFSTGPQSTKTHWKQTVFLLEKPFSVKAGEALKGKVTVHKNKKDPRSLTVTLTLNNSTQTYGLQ

C=CC(=O)Nc1cc(NC2CCN(C(C)C)CC2)c2cc(OC)c(OCCCN3CCCC3)cc2n1
Kd [1]: 46 nM
inhibition [2]: < 50%
inhibition [3]: < 50%
inhibition [4]: < 50%
Activity (K562): Active
inhibition [5]: Tde
